The source made the active and inactive calls. The calls are words filed in the database; no cut-off is given here.
How the values were obtained:
Plasmodium berghei [1] = experiment: Antimalarial activity against Plasmodium berghei ANKA infected in specific pathogen-free C57BL/6 mouse assessed as reduction in parasitemia at 50 mg/kg, ip administered once daily for 4 days measured up to 35 days post-infection by rapid staining-based microscopic analysis; assay type: functional, organism-based
Summary of the method: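 Established-infection model: female C57BL/6 mice inoculated i.p. with 10^6 PbA-parasitized red cells; compound in DMSO diluted in saline given i.p. at 50 mg/kg on days 4, 5, 6 and 7 post-infection, chloroquine 50 mg/kg as comparator, vehicle controls; 7 mice per group. Tail-vein smears, % parasitemia by microscopy, mean ± SEM; survival recorded.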

Plasmodium berghei [2] = experiment: Antimalarial activity against Plasmodium berghei ANKA infected in specific pathogen-free C57BL/6 mouse assessed as reduction in parasitemia at 100 mg/kg, po administered once daily for 4 days measured up to 35 days post-infection by rapid staining-based microscopic analysis; assay type: functional, organism-based
Summary of the method: (§1)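 Female C57BL/6 mice, 8–9 weeks old, inoculated i.p. with 10^6 P. berghei ANKA-parasitized red cells. Compound dissolved in DMSO, diluted in 154 mM NaCl, given by oral gavage at 100 mg/kg on days 4, 5, 6 and 7 post-infection. Tail-vein thin smears stained with Rapid Stain, % parasitemia by microscopy; mice euthanized at signs of severe disease.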

Plasmodium berghei [3] = experiment: Antimalarial activity against Plasmodium berghei ANKA infected in specific pathogen-free C57BL/6 mouse assessed as reduction in disease severity at 100 mg/kg, po administered once daily for 4 days measured up to 35 days post-infection by rapid staining-based microscopic analysis; assay type: functional, organism-based; summary of the method: as §1
Plasmodium falciparum [4] = experiment: Antimalarial activity against synchronized ring stage CQ-resistant Plasmodium falciparum W2 infected in human erythrocytes incubated for 24 hrs followed by compound washout and subsequent compound addition and measured after 48 hrs by YOYO-1 probe-based flow cytometry; assay type: functional, organism-based
Falcipain 2 = target: T1, Falcipain 2 (Plasmodium falciparum, UniProt Q9N6S8); experiment: Inhibition of Plasmodium falciparum N-terminal His6-tagged falcipain-2 (35 residues) expressed in Escherichia coli M15 pREP4 using Z-Lue-Arg-AMC as substrate measured after 30 mins by spectrofluorometric method
T1 sequence (Q9N6S8 whole entry): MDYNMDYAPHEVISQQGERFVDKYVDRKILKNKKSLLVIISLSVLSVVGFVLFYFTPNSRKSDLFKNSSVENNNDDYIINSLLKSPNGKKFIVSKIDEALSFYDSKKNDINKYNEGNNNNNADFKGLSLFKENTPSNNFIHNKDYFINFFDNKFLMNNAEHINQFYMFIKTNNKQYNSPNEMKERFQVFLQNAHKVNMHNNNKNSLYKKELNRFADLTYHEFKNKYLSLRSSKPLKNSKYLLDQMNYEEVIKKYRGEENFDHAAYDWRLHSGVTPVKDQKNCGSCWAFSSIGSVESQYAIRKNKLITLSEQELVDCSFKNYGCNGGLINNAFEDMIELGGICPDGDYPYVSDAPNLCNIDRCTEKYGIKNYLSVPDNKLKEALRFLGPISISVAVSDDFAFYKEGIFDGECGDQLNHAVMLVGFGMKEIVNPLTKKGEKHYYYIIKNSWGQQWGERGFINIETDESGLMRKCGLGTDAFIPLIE
Summary of the method: (§2)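 Recombinant heterologously expressed FP2 or FP3; inhibition measured by continuous kinetic cleavage of fluorogenic substrate Z-Leu-Arg-AMC.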

Plasmodium falciparum [5] = experiment: Antimalarial activity against synchronized ring stage CQ-sensitive Plasmodium falciparum 3D7 infected in human erythrocytes incubated for 24 hrs followed by compound washout and subsequent compound addition and measured after 48 hrs by YOYO-1 probe-based flow cytometry; assay type: functional, organism-based
[6] = target: T2, Cysteine protease falcipain-3 (Plasmodium falciparum, UniProt Q9NAW4); experiment: Inhibition of Plasmodium falciparum N-terminal His-tagged falcipain-3 (33 residues) expressed in Escherichia coli M15 pREP4 using Z-Leu-Arg-AMC as substrate measured after 30 mins by spectrofluorometric method; summary of the method: as §2
T2 sequence (Q9NAW4 whole entry): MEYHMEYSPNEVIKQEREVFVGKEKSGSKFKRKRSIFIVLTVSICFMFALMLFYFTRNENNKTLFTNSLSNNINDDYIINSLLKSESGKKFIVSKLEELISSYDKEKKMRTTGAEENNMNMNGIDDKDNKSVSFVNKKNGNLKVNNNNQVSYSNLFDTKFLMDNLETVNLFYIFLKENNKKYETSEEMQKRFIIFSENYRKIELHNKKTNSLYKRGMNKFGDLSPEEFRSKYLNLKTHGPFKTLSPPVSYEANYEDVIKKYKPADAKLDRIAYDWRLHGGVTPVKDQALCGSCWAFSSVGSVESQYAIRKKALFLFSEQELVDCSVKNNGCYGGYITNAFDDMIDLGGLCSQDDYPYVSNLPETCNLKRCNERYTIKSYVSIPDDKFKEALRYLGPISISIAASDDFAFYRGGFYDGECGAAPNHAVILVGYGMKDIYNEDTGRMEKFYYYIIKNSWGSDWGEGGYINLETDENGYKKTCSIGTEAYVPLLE

[7] = Half life in Swiss mouse plasma at 1 ug/ml by UPLC-MS analysis; assay type: ADME, cell-free
Summary of the method: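 Fresh whole blood from non-fasted male Swiss outbred mice; plasma separated by centrifugation. Compound spiked to 1 μg/mL final (0.2% DMSO, 0.4% acetonitrile), kept at 37 °C; aliquots taken over 4 h (n=3 per time point), snap-frozen, protein precipitated with acetonitrile, UPLC-MS (ESI+) against matrix calibration standards. Exponential decay fit gives k; half-life = ln(2)/k.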

[8] = Half life in Swiss mouse blood at 1 ug/ml by UPLC-MS analysis; assay type: ADME, tissue-based; conditions: whole blood
HEK293 = experiment: Cytotoxicity against HEK293 cells assessed as reduction in cell viability at 25 uM measured after 18 hrs by alamar blue assay; assay type: cell-based; conditions: human, hek293, 18 h
[9] = Drug metabolism in human liver microsomes assessed as N,N-bis-demethylation at 10 uM measured after 60 mins in presence of NADPH-generating system by UPLC-MS analysis; assay type: ADME, Microsome; conditions: 1 h
[10] = Drug metabolism in mouse liver microsomes assessed as N,N-bis-demethylation at 10 uM measured after 60 mins in presence of NADPH-generating system by UPLC-MS analysis; assay type: ADME, Microsome; conditions: 1 h

Compound	Activity (Plasmodium berghei [1])	Activity (Plasmodium berghei [2])	Activity (Plasmodium berghei [3])	IC50 (Plasmodium falciparum [4]) [nM]	IC50 (Falcipain 2) [nM]	IC50 (Plasmodium falciparum [5]) [nM]	IC50 [6] [nM]	half-life at 1 ug/ml [7] [h]	half-life at 1 ug/ml [8] [h]	Activity (HEK293)	Drug metabolism [9]	Drug metabolism [10]
CCN(CC)CCCC(C)Nc1ccnc2cc(Cl)ccc12 (stereo unspecified)	Active	Active	Active									
COC1=CC(=O)N(C(=O)/C=C/[C@H](CC2CCCCC2)NC(=O)[C@H](CC(C)C)NC(=O)[C@H](CC(C)C)NC(=O)[C@H](C(C)C)N(C)C)[C@H]1Cc1c[nH]c2ccccc12				54	270	76	2570					
COC1=CC(=O)N(C(=O)/C=C/[C@H](C)NC(=O)[C@H](CC(C)C)NC(=O)[C@H](CC(C)C)NC(=O)[C@H](C(C)C)N(C)C)[C@H]1Cc1c[nH]c2ccccc12.O=C(O)C(F)(F)F								< 0.0333	< 0.0333	Non-Toxic		
COC1=CC(=O)N(C(=O)/C=C/[C@H](C)NC(=O)[C@H](CC2CCCCC2)NC(=O)[C@H](CC(C)C)NC(=O)C2CCN(C)CC2)[C@H]1Cc1c[nH]c2ccccc12				59	156	205	480					
COC1=CC(=O)N(C(=O)/C=C/[C@H](C)NC(=O)[C@H](CC2CCCCC2)NC(=O)[C@H](CC(C)C)NC(=O)[C@H](C(C)C)N(C)C)[C@H]1Cc1c[nH]c2ccccc12				37	235	72	407					
COC1=CC(=O)N(C(=O)/C=C/[C@H](C)NC(=O)[C@H](CC(C)C)NC(=O)[C@H](CC2CCCCC2)NC(=O)[C@H](C(C)C)N(C)C)[C@H]1Cc1c[nH]c2ccccc12				11	59	14	131					
CC(C)C[C@H](NC(=O)[C@@H]1O[C@H]1C(=O)O)C(=O)NCCCCN=C(N)N					68		136					
COC1=CC(=O)N(C(=O)/C=C/[C@H](C)NC(=O)[C@H](CC(C)C)NC(=O)[C@H](Cc2ccccc2)NC(=O)[C@H](C(C)C)N(C)C)[C@H]1Cc1c[nH]c2ccccc12				10	60	24	851					
C[C@@H]1CC[C@H]2[C@@H](C)C(=O)O[C@@H]3O[C@@]4(C)CC[C@@H]1[C@]32OO4 [ARTEMISININ]				21		32						
COC1=CC(=O)N(C(=O)/C=C/[C@@H](NC(=O)[C@H](CC(C)C)NC(=O)[C@H](CC2CCCCC2)NC(=O)[C@H](C(C)C)N(C)C)C2CCCCC2)[C@H]1Cc1c[nH]c2ccccc12				95	169	83	490					
COC1=CC(=O)N(C(=O)/C=C/[C@H](C)NC(=O)[C@H](CC(C)C)NC(=O)[C@H](CCc2ccccc2)NC(=O)[C@H](C(C)C)N(C)C)[C@H]1Cc1c[nH]c2ccccc12.O=C(O)C(F)(F)F				7	57	5	228	9.28	1.83	Non-Toxic	Metabolite_Detected	Metabolite_Detected
COC1=CC(=O)N(C(=O)/C=C/[C@H](C)NC(=O)[C@H](CCc2ccccc2)NC(=O)[C@H](CC2CCCCC2)NC(=O)[C@H](C(C)C)N(C)C)[C@H]1Cc1c[nH]c2ccccc12				478	3520	1250	8790					
COC1=CC(=O)N(C(=O)/C=C/C(C)(C)NC(=O)[C@H](CC(C)C)NC(=O)[C@H](CC(C)C)NC(=O)[C@H](C(C)C)N(C)C)[C@H]1Cc1c[nH]c2ccccc12				1020	> 50000	6990	> 50000					
COC1=CC(=O)N(C(=O)/C=C/[C@H](C)NC(=O)C(C)(C)NC(=O)[C@H](CC(C)C)NC(=O)[C@H](C(C)C)N(C)C)[C@H]1Cc1c[nH]c2ccccc12				3730	> 50000	> 10000	> 50000					
COC1=CC(=O)N(C(=O)/C=C/[C@@H](NC(=O)[C@H](CC(C)C)NC(=O)[C@H](CC(C)C)NC(=O)[C@H](C(C)C)N(C)C)C2CCCCC2)[C@H]1Cc1c[nH]c2ccccc12.O=C(O)C(F)(F)F				10	84	9	484	> 10	> 10	Non-Toxic	Metabolite_Detected	Metabolite_Detected
COC1=CC(=O)N(C(=O)/C=C/[C@H](C)NC(=O)[C@H](CCc2ccccc2)NC(=O)[C@H](CC(C)C)NC(=O)[C@H](C(C)C)N(C)C)[C@H]1Cc1c[nH]c2ccccc12				691	3100	2590	10200					
COC1=CC(=O)N(C(=O)/C=C/[C@H](C)NC(=O)[C@H](CC2CCCCC2)NC(=O)[C@H](CC2CCCCC2)NC(=O)[C@H](C(C)C)N(C)C)[C@H]1Cc1c[nH]c2ccccc12				119	464	229	459					
COC1=CC(=O)N(C(=O)/C=C/[C@H](C)NC(=O)[C@H](CC2CCCCC2)NC(=O)[C@H](CC2CCCCC2)NC(=O)C2CCN(C)CC2)[C@H]1Cc1c[nH]c2ccccc12				55	455	164	547					

— ChEMBL document CHEMBL4350969, “Falcipain Inhibitors Based on the Natural Product Gallinamide A Are Potent in Vitro and in Vivo Antimalarials” (J Med Chem, 2019)
